The values below come from ChEMBL document CHEMBL1155093 (Bioorg Med Chem Lett, 2008).

Structures are written as SMILES.

Data set [1] concerns the target T1, Nuclear receptor subfamily 1 group I member 2 (Homo sapiens, UniProt O75469).
T1 sequence (O75469 whole entry): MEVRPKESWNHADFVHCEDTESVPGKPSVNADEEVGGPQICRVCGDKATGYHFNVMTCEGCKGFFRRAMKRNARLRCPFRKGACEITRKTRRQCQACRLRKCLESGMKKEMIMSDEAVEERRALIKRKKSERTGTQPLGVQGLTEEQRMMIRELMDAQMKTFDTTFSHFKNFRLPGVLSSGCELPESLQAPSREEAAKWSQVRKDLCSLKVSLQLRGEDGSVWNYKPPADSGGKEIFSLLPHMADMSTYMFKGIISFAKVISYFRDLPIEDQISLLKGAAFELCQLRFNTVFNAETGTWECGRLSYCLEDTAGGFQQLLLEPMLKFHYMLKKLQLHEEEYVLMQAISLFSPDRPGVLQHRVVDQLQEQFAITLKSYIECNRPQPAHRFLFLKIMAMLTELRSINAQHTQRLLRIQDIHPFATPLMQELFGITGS
Kind of data set: Induction of PXR transactivation in HepG2 cells. Format: cell-based. Put shortly: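 HepG2 cells transiently transfected with PXR-pcDNA3 and Cyp3A-Luc reporter, cryopreserved, then thawed into DMEM with 5% charcoal/dextran FBS. Ten concentrations, 1:3 serial dilution, DMSO 0.1% final; 24 h at 37 °C. Luciferase luminescence read. % activation relative to 10 µM rifampicin (total) and DMSO (blank); EC50 and Emax from concentration–%Act plot.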

In data set [2] the target is T1, Nuclear receptor subfamily 1 group I member 2. The data set can be described thus: Inhibition of refampicin-mediated PXR activation in HepG2 cells. It counts as cell-based. Put shortly: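 HepG2 cells transiently co-transfected with PXR-pcDNA3 and Cyp3A-Luc, cryopreserved and thawed into charcoal/dextran-FBS medium. Co-incubated with 10 µM rifampicin plus compound at ten concentrations (1:3 dilution, 0.1% DMSO final), 24 h at 37 °C; luciferase luminescence. Percent inhibition computed; IC50 and Imax taken from the concentration–%Inh plot.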

Data set [3] deals with Cytochrome P450 3A4 (Homo sapiens, UniProt P08684). The data set can be described thus: Inhibition of CYP3A4 in human liver microsome. It counts as ADME, microsomes. The essentials: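 Pooled human liver microsomes 0.1 mg/mL, midazolam 5 µM, NADPH 1 mM, 5 min reaction. Time-dependent variant: 30 min preincubation without midazolam, then midazolam added for 5 min. 1-Hydroxymidazolam measured against DMSO control; IC50 and maximum inhibition taken from the concentration–%Inh plot.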

Data set [4] has as its system Caco-2. Kind of data set: Cytotoxicity against human Caco-2 cells assessed as viability upto 100 uM by MTT assay. Format: functional. The essentials: (§1)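 MTT viability read-out; cells exposed to a concentration range of drug for 48 h. Three separate experiments, each run in triplicate.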
Data set [5] deals with LS174T. The data set can be described thus: Cytotoxicity against human LS174T cells assessed as viability upto 100 uM by MTT assay. It counts as functional. Put shortly:
as §1

For data set [6], the system named is SK-OV-3. The data set can be described thus: Cytotoxicity against human SKOV3 cells assessed as viability upto 100 uM by MTT assay. Format: functional. The essentials: as §1
Data set [7] can be described thus: Cytotoxicity against human CRL cells assessed as viability upto 100 uM by MTT assay. It counts as cell-based. The settings on record: read-out: Activity. Put shortly:
as §1

Chain of Cytochrome P450 3A4 (P08684 whole entry): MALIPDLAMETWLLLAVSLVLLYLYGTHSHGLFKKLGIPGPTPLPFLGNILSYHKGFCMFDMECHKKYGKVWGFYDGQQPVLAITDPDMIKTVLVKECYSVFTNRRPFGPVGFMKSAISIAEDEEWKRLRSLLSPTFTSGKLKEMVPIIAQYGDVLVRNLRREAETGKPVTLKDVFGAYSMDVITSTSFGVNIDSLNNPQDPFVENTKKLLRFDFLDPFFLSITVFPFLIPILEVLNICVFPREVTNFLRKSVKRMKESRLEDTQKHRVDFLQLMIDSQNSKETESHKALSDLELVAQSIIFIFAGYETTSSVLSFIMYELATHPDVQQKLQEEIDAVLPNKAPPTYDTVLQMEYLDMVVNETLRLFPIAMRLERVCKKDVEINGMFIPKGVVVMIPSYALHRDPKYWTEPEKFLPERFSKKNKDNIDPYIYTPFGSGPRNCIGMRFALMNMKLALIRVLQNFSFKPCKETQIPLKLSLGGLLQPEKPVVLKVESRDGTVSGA

Regarding `CC(=O)N1CCN(c2ccc(OCC3COC(C)(c4ccc(Cl)cc4Cl)O3)cc2)CC1` (stereo not drawn), the Activity in data set [1] is recorded as 10%. Moreover, the “inhibition (INH)” value in data set [2] stood at 109%.
On to `CC(=O)N1CCN(c2ccc(OC[C@H]3CO[C@@](C)(c4ccc(F)cc4F)O3)cc2)CC1`, for which the Activity is reported as 10% in data set [1], 98% in data set [4], 98% in data set [5] and 98% in data set [6]. Also, the “inhibition (INH)” value in data set [2] amounted to 103%. In data set [3], this compound returned a concentration for half-maximal inhibition (IC50) above 40 µM. In data set [7], the viability was determined as 98%.
`CC(=O)N1CCN(c2ccc(OC[C@H]3CO[C@](Cn4ccnc4)(c4ccc(Cl)cc4Cl)O3)cc2)CC1` [KETOCONAZOLE]: the Activity in data set [4], in data set [5] and in data set [6] was 65% in each case. Besides, the viability in data set [7] was 65%.
